Data taken from ChEMBL document CHEMBL2406995, “Cytotoxic indole alkaloids from Tabernaemontana divaricata” (J Nat Prod, 2013).

Columns and labels:
Assay type in all cases: functional, cell-based
SW480 = assay: Cytotoxicity against human SW480 cells after 48 hrs by MTT assay; conditions: SW480, 48 h
Procedure, shortened: (§1)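 Adherent cells grown in RPMI1640 or DMEM plus 10% FBS at 37 °C, 5% CO2. They were seeded in 96-well plates and left 12 h to adhere before dosing. MTT viability was used to plot growth curves, and IC50 was calculated by Reed and Muench's method.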

MCF7 = assay: Cytotoxicity against human MCF7 cells after 48 hrs by MTT assay; conditions: MCF7, 48 h; procedure, shortened: as §1
A549 = assay: Cytotoxicity against human A549 cells after 48 hrs by MTT assay; conditions: A549, 48 h; procedure, shortened: as §1
[1] = Cytotoxicity against human […] cells after 48 hrs by MTT assay; procedure, shortened: as §1
HL-60 = assay: Cytotoxicity against human HL60 cells after 48 hrs by MTT assay; conditions: HL-60, 48 h
Procedure, shortened: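 Suspension (leukemia) cells seeded just before drug addition at an initial density of 1 × 10^5 cells/mL. They were grown in RPMI1640 or DMEM with 10% FBS, 5% CO2, 37 °C. Cells were exposed for 48 h to […], 0.32, 1.6, 8 and 40 μM in triplicate, with cisplatin as positive control. Viability was read by MTT and IC50 was derived by Reed and Muench's method.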

Compound | IC50 (SW480) | IC50 (MCF7) | IC50 (A549) | IC50 [1] | IC50 (HL-60)
C/C=C1/CN(C)[C@H]2Cc3c([nH]c4ccccc34)[C@@H](c3c(O)ccc4c5c([nH]c34)[C@]3(C(=O)OC)C[C@H]4C[C@H](CC)[C@@H]3N(CC5)C4)C[C@@H]1[C@]2(CO)C(=O)OC | 2.72 µM | 3.02 µM | 9.4 µM | 3.75 µM | 2900 nM
CC[C@@]12CC(C(=O)OC)=C3Nc4cc5c(cc4[C@@]34CCN(C[C@H]3O[C@H]31)[C@@H]24)[C@@H]1[C@H](O5)[C@@H](O)[C@@]2(CC)CC(C(=O)OC)=C3Nc4c(cc(O)c(OC)c4OC)[C@@]34CCN1[C@@H]24 [CONOPHYLLINE] | 1.49 µM | 1.02 µM | 0.21 µM | 0.35 µM | 170 nM
C/C=C1/CN(C)[C@H]2Cc3c([nH]c4ccccc34)[C@H](c3cc4[nH]c5c(c4cc3OC)CCN3C[C@H]4C[C@H](CC)[C@H]3[C@H]5C4)C[C@H]1[C@]2(CO)C(=O)OC | 13 µM | 13.2 µM | 28.5 µM | 14.8 µM | 3880 nM
CC[C@H]1C[C@@H]2CN3CCc4c([nH]c5c([C@H]6C[C@H]7[C@]8(C(=O)OC)CO[C@H](N(C)[C@H]8Cc8c6[nH]c6ccccc86)[C@@]76O[C@@H]6C)c(OC)ccc45)[C@](C(=O)OC)(C2)[C@H]13 | 2.59 µM | 3.1 µM | 3.52 µM | 3.41 µM | 790 nM
CC[C@@]12CC[C@@H]3N(C)c4ccc([C@@H]5[C@H]6O[C@H]6[C@@]6(CC)CC(C(=O)OC)=C7Nc8c(cc(O)c(OC)c8OC)[C@@]78CCN5[C@@H]68)cc4[C@@]34CCN(C[C@H]3O[C@H]31)[C@@H]24 [CONOFOLINE] | 13.7 µM | 14 µM | 10.3 µM | 10.3 µM | 800 nM
C/C=C1/CN(C)[C@H]2Cc3c([nH]c4ccccc34)[C@H](c3cc4[nH]c5c(c4cc3OC)CCN3C[C@H]4C[C@H](CC)[C@H]3[C@@]5(C(=O)OC)C4)C[C@H]1[C@]2(CO)C(=O)OC | 16.5 µM | 13.3 µM | 16.5 µM | 9.86 µM | 2350 nM
CC[C@H]1C[C@H]2C[C@H]3c4[nH]c5ccc(OC)cc5c4CCN([C@@H]13)[C@@H]2CC(C)=O | 13 µM | 13.2 µM | 28.5 µM | 14.8 µM | 3880 nM
C/C=C1/CN(C)[C@H]2Cc3c([nH]c4ccccc34)[C@H](c3cc4c5c([nH]c4cc3OC)[C@]3(C(=O)OC)C[C@@H]4C[C@H](CC)[C@@H]3N(CC5)C4)C[C@H]1[C@]2(CO)C(=O)OC | 13.4 µM | 12.6 µM | 14.8 µM | 12.3 µM | 2680 nM
